PubChem BioAssay
Active and inactive are the calls of the source.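 Rule for the calls, unless noted: active = viability at or below 10% of carrier control in both of two separate runs; inconclusive = viability at or below 10% in only one of the two runs; inactive = the rest.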

Key:
[1] = Her2 expression decrease, cell viability multiplex – SKBR3 breast tumor cells, AlphaScreen, ATP viability, primary screen (AID 461;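 active = Her2 level under about 52% in both replicate screens, with viability over 70% of control, limit read from the data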;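 for Her2 level: lower value means less Her2 protein in the cells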;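 for viability: percent of carrier control wells set as 100% viability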); settings: SKBR3 Her2 protein level, 18-24 h, measured here: SKBR3 viability, ATP luminescence, at 10 µM
[2] = molecular target: Receptor tyrosine-protein kinase erbB-2 (Homo sapiens) (UniProt P04626); assay: as above; settings: 18-24 h, at 10 µM, stronger effect = lower value
[3] = reduced viability of SK-BR-3 breast cancer cells – cell-based, 24 h, human, pilot screen (AID 572); settings: SK-BR-3 viability, CellTiter-Glo luminescence, at 10 µM, stronger effect = lower value;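 note: compound exposure lasted between 18 and 24 h rather than exactly 24 h; 100% = carrier-treated control wells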
[4] = HUVEC growth inhibition – cell-based, human, primary screen (AID 575;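 active = viability at or below 30% in both replicate assays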;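 note: 100% = median of untreated cell wells with 0.1% DMSO on each plate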); settings: HUVEC proliferation, CellTiter-Glo luminescence, 72 h; at 10 µM; stronger effect = lower value
Procedure, shortened: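 Material: primary human umbilical vein endothelial cells / Schedule: 72 h exposure, 37 °C, 5% CO2, 30 min RT equilibration / Signal: ATP-based CellTiter-Glo luminescent read / Read-out basis: percent of median DMSO-control luminescence / Control set: 32 DMSO-only cell-control wells (high), 32 MePR drug-control wells (low) per plate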

[5] = H69AR cell proliferation blockers – human, duplicate replicates, primary screen (AID 580;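 active = viability at or under a set limit in both replicates, limit being median viability minus 3 SD, cut at about 48% in these data, passing the limit was not always enough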;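 note: 100% = mean luminescence of untreated wells and 0% = no signal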); settings: H69AR lung tumor cells viability, ATP luminescence, 72 h; at 10 µM; stronger effect = lower value
[6] = MRP1 drug-resistance reversers in H69AR cells – cell-based, doxorubicin co-treatment, pilot screen (AID 601;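 active = viability loss from added drug above about 55%, and viability with drug at most 40%, in both replicates, limit read from the data, passing the limit was not always enough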); settings: CellTiter-Glo, 72 h, at 10 µM; for differential viability (reversal): stronger effect = higher value
[7] = yeast transport mutant growth inhibition pilot in 384-well plates, post-Golgi transport modulator project (AID 636; in the data active = inhibition above about 31%); settings: absorbance 615 nm, about 18 h, stronger effect = higher value
[8] = growth suppression of yeast trafficking mutant, preliminary HTS, modulators of trafficking downstream of Golgi apparatus project, 1536-format plate, OD 615 nm (AID 637; in the data active = inhibition above about 30%); settings: yeast transport mutant growth, absorbance 615 nm, 18 h; stronger effect = higher value
[9] = H69AR cells + 2 uM doxorubicin, measured here: viability with 2 uM doxorubicin, stronger effect = lower value
[10] = H69AR cells, compound alone cytotoxicity

Chain of Receptor tyrosine-protein kinase erbB-2 (Homo sapiens) (P04626 whole entry, looked up): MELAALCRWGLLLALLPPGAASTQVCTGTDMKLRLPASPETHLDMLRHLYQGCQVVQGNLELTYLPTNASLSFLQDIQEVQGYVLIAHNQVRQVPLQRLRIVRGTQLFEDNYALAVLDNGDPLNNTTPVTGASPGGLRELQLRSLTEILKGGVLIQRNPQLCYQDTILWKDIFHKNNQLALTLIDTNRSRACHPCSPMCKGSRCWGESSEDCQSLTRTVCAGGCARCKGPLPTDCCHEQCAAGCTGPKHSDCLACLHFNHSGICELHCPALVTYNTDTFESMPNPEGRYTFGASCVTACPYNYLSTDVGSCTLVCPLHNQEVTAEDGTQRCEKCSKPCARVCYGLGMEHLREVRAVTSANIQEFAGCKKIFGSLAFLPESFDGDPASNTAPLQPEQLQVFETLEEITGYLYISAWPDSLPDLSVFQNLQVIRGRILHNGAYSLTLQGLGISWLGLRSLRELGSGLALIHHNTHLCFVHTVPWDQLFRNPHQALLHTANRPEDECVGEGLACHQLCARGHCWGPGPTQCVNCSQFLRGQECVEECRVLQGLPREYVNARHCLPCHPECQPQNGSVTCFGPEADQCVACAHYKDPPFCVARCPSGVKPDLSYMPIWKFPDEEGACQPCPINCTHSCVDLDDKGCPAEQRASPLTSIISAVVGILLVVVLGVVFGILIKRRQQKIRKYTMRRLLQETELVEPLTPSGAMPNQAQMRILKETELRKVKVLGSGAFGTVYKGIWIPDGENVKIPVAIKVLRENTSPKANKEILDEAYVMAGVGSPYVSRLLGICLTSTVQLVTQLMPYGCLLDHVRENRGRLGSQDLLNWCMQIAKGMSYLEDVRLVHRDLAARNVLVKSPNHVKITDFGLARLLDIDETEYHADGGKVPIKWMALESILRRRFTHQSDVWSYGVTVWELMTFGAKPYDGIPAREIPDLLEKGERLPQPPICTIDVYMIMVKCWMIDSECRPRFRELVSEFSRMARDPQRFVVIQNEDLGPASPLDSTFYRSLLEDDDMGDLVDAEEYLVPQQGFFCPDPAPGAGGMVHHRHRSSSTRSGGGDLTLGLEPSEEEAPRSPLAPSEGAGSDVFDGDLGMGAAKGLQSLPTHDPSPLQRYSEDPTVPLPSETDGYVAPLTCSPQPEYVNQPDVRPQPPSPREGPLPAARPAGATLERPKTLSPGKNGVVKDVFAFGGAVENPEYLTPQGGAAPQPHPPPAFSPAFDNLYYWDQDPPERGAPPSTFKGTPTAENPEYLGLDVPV

Row | Compound | viability [1] [%] | Her2 level [2] | viability [3] | viability [4] | viability [5] | differential viability (reversal) ([6]; H69AR cells + 2 uM doxorubicin) | viability [6, 9] [%] | viability [6, 10] [%] | inhibition [7] | inhibition [8]
1 | Cn1c(=O)c2c(nc(SCCCO)n2Cc2ccccc2Cl)n(C)c1=O | 80.5 | 78.5% (inactive) | 80.5% (inactive) | 67.2% (inactive) | 79.3% (inactive) | 51.5% (inactive) | 27.9 | 79.3 | -1.6% (inactive) | 2.62% (inactive)
2 | COc1cc(C2c3c(oc4c(C)cc(C)cc4c3=O)C(=O)N2Cc2cccnc2)cc(OC)c1OC (stereo not given) | 110 | 114% (inactive) | 110% (inactive) | 97.6% (inactive) | 110% (inactive) | 6.48% (inactive) | 104 | 110 | 1.33% (inactive) | -3.06% (inactive)
3 | CCOC(=O)C1CCN(C(=O)c2ccc(Cl)c(Cl)c2)CC1 | 75.5 | 105% (inactive) | 75.5% (inactive) | 94.3% (inactive) | 102% (inactive) | 5.88% (inactive) | 96.3 | 102 | 3.65% (inactive) | -2.3% (inactive)
4 | CC(=O)c1ccc(Oc2cc(C)nc(-n3nc(C)cc3C)n2)cc1 | 107 | 96% (inactive) | 107% (inactive) | 51.7% (inactive) | 29.4% (active) | -36.8% (inactive) | 66.2 | 29.4 | -5.87% (inactive) | -2.1% (inactive)
5 | COc1cccc(NC(=O)COc2ccccc2C(N)=O)c1 | 93.5 | 110% (inactive) | 93.5% (inactive) | 83.1% (inactive) | 105% (inactive) | 16% (inactive) | 88.7 | 105 | 0% (inactive) | -7.9% (inactive)
6 | CCOC(=O)c1cc2c(=O)n3cccc(C)c3nc2n(CCc2ccccc2)c1=N | 82 | 72% (inactive) | 82% (inactive) | 75.9% (inactive) | 77.9% (inactive) | -1.89% (inactive) | 79.8 | 77.9 | -4.8% (inactive) | 5.9% (inactive)
7 | CCSC1=NCN(CCCC(=O)O)CN1 | 118 | 100% (inactive) | 118% (inactive) | 96.3% (inactive) | 99.9% (inactive) | -1.83% (inactive) | 102 | 99.9 | 0.13% (inactive) | -0.16% (inactive)
8 | CCn1c(C(=O)N2CCC(C(=O)NCc3ccc4c(c3)OCO4)CC2)cc2sccc21 | 89 | 77.5% (inactive) | 89% (inactive) | 96.7% (inactive) | 89.6% (inactive) | 4.37% (inactive) | 85.3 | 89.6 | -2.93% (inactive) | 1.64% (inactive)
9 | CC(=O)NCCOc1cccc(OCCNC(C)=O)c1 | 94.5 | 122% (inactive) | 94.5% (inactive) | 103% (inactive) | 86.3% (inactive) | -5.34% (inactive) | 91.7 | 86.3 | 2.67% (inactive) | -3.17% (inactive)
10 | COC(=O)c1ccccc1NC(=O)Cn1ccnc1 | 110 | 88.5% (inactive) | 110% (inactive) | 80.8% (inactive) | 97.7% (inactive) | -3.07% (inactive) | 101 | 97.7 | -2.3% (inactive) | 1.11% (inactive)
11 | CCOC(=O)N1CCN(C(=O)c2ccc3nc4cc(Cl)ccc4c(=O)n3c2)CC1 | 91 | 95% (inactive) | 91% (inactive) | 96% (inactive) | 91.1% (inactive) | 2.21% (inactive) | 88.8 | 91.1 | -3.07% (inactive) | 2.1% (inactive)
12 | Cc1cc(Cl)ccc1OCCCC(=O)NO | 80.5 | 76% (inactive) | 80.5% (inactive) | 71.3% (inactive) | 2.07% (active) | -20.7% (inactive) | 22.7 | 2.07 | 2.18% (inactive) | 3.83% (inactive)
13 | O=S(=O)(NCc1ccco1)c1cccc2cccnc12 | 105 | 93.5% (inactive) | 105% (inactive) | 89.7% (inactive) | 79% (inactive) | -9.52% (inactive) | 88.5 | 79 | -1.18% (inactive) | -1.45% (inactive)
14 | CC1CCCCC1NC(=O)c1nn(C)c(=O)c2ccccc12 (stereo not given) | 88 | 104% (inactive) | 88% (inactive) | 90.4% (inactive) | 89.2% (inactive) | 13.3% (inactive) | 75.8 | 89.2 | -1.69% (inactive) | -10% (inactive)
15 | COc1ccc(C2C(C(=O)NCCN3CCOCC3)c3ccccc3C(=O)N2C2CCCCC2)cc1 (stereo not given) | 88.5 | 71% (inactive) | 88.5% (inactive) | 64.3% (inactive) | 81.3% (inactive) | 2.12% (inactive) | 79.2 | 81.3 | -3.33% (inactive) | 0% (inactive)
16 | Cc1ccc(-c2cc(C(=O)Nc3cc(C)ccc3C)[nH]n2)c(O)c1 | 102 | 88% (inactive) | 102% (inactive) | 109% (inactive) | 92.4% (inactive) | 2.75% (inactive) | 89.6 | 92.4 | -3.16% (inactive) | -1.9% (inactive)
17 | CSCCC(NC(=O)c1ccco1)C(=O)O (stereo not given) | 97.5 | 110% (inactive) | 97.5% (inactive) | 112% (inactive) | 91.8% (inactive) | 0.86% (inactive) | 91 | 91.8 | -0.93% (inactive) | 15% (inactive)
18 | CCCCCCC(C)n1[nH]c(=O)c2c(C)cc(=O)[nH]c21 (stereo not given) | 89.5 | 107% (inactive) | 89.5% (inactive) | 77.7% (inactive) | 94.2% (inactive) | -4.37% (inactive) | 98.6 | 94.2 | -1.73% (inactive) | -7.54% (inactive)
19 | CCOC(=O)C(C)Sc1nc2c(cnn2-c2ccc(C)cc2)c(=O)[nH]1 (stereo not given) | 83 | 85.5% (inactive) | 83% (inactive) | 51.8% (inactive) | 14.4% (active) | -58.2% (inactive) | 72.6 | 14.4 | -2.53% (inactive) | -11.2% (inactive)
20 | Cn1c(=O)c2nc(Cl)n(Cc3ccc(Cl)cc3Cl)c2n(C)c1=O | 96 | 75% (inactive) | 96% (inactive) | 105% (inactive) | 88.3% (inactive) | 12.5% (inactive) | 75.9 | 88.3 | -3.2% (inactive) | 7.58% (inactive)
21 | Cc1nc2ccccc2c2c1C(=O)N(CCC1=CCCCC1)C2=O | 83.5 | 87% (inactive) | 83.5% (inactive) | 103% (inactive) | 88.4% (inactive) | -1.33% (inactive) | 89.7 | 88.4 | -3.42% (inactive) | -1.17% (inactive)
22 | O=C1c2ccccc2C(=O)N1CNc1ccccc1 | 96.5 | 93.5% (inactive) | 96.5% (inactive) | 108% (inactive) | 101% (inactive) | -17.7% (inactive) | 118 | 101 | -5.2% (inactive) | -1.15% (inactive)
23 | CCCCOc1ccc(-c2nnc(N)s2)cc1 | 85.5 | 98% (inactive) | 85.5% (inactive) | 93.3% (inactive) | 98.5% (inactive) | 12.6% (inactive) | 85.9 | 98.5 | 3.33% (inactive) | 1.15% (inactive)
24 | CCc1ccccc1NC(=O)CCc1nc(-c2ccc(C)cc2)no1 | 95 | 71.5% (inactive) | 95% (inactive) | 83% (inactive) | 99.3% (inactive) | 3.1% (inactive) | 96.2 | 99.3 | -4.61% (inactive) | -3.67% (inactive)
25 | COc1ccc(CCNC(=O)COc2ccc(S(=O)(=O)N3CCOCC3)cc2)cc1 | 98 | 87% (inactive) | 98% (inactive) | 102% (inactive) | 95.1% (inactive) | 6.25% (inactive) | 88.9 | 95.1 | -6.76% (inactive) | 0% (inactive)
26 | CCS(=O)(=O)N1CCC(C(=O)NC2CCCCCCC2)CC1 | 98 | 110% (inactive) | 98% (inactive) | 108% (inactive) | 97.5% (inactive) | 7.86% (inactive) | 89.6 | 97.5 | -0.51% (inactive) | -1.5% (inactive)
27 | COc1ccc(OC)c(C(=O)c2coc3ccc(O)c(CN4CCOCC4)c23)c1 | 95.5 | 78% (inactive) | 95.5% (inactive) | 97.8% (inactive) | 90.1% (inactive) | -4.02% (inactive) | 94.1 | 90.1 | -5.07% (inactive) | -8.73% (inactive)
28 | CN(C)/C=C(\C#N)c1nc2ccccc2[nH]1 | 85 | 90% (inactive) | 85% (inactive) | 97.6% (inactive) | 98% (inactive) | 20.9% (inactive) | 77 | 98 | 2.37% (inactive) | -8.36% (inactive)
